Laboratory results: ChEMBL document CHEMBL1126854, “A series of penicillin derived C2-symmetric inhibitors of HIV-1 proteinase: synthesis, mode of interaction, and structure-activity relationships” (J Med Chem, 1993)

Columns and labels:
[1] = system: MT4; assay: Inhibition of cytopathic effect of HIV-1 strain RF in MT-4 cell culture; type: functional, cell-based; conditions: Homo sapiens
Procedure, shortened: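 MT-4 cells at 10^6 cells/mL in RPMI 1640 were infected with HIV-1 RF at moi 2×10^-3 (5×10^4 cells/well). Compound in Me2SO was diluted in 10-fold steps from 100 to 0.01 μg/mL. Cells were kept 7 days at 37 °C, 5% CO2, then given MTT for 60 min. Acidified 2-propanol was added and A540 read. EC50 for 50% inhibition of formazan conversion is the mean of duplicates; toxicity was assayed at the same concentrations.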

[2] = biological target: Human immunodeficiency virus type 1 protease (Human immunodeficiency virus 1, UniProt Q72874); assay: Inhibitory activity against HIV-1 Protease
Procedure, shortened: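 Buffer: 20 mM MES pH 6.0, 2 M NaCl, 5 mM DTT, 2 mM EDTA. Compounds in 25% Me2SO over a concentration range. Incubated 60 min at 37 °C with shaking, then filtered; released radioactivity counted by scintillation. IC50 from duplicate means, standardized to a reference-compound control.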

[3] = system: Human immunodeficiency virus 1; assay: Inhibitory effects on HIV-1 induced syncytium formation in C8166 cells; type: functional, organism-based; conditions: Human immunodeficiency virus 1, C8166
Procedure, shortened: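 C8166 cells were infected with HIV-1 RF at moi 1×10^-3 and plated at 10^5 cells/well. Compound in Me2SO was serially diluted in RPMI 1640 from 50 to 0.05 μg/mL. Cells were kept 3–4 days at 37 °C, 5% CO2, and checked daily for syncytia. Syncytia were scored against untreated infected controls, and EC50 was calculated as 50% reduction of cytopathic effect.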

SMILES | EC50 [1] | IC50 [2] | EC50 [3]
CC(C)(C)OC(=O)CNC(=O)[C@@H](NC(=O)c1ccccc1-c1ccccc1)[C@@H]1N[C@@H](C(=O)NCCNC(=O)[C@@H]2N[C@@H]([C@H](NC(=O)c3ccccc3-c3ccccc3)C(=O)NCC(=O)OC(C)(C)C)SC2(C)C)C(C)(C)S1 | 1600 nM | 4.1 nM | –
CCNC(=O)[C@@H](N)[C@@H]1N[C@@H](C(=O)NCCNC(=O)[C@@H]2N[C@@H]([C@H](N)C(=O)NCC)SC2(C)C)C(C)(C)S1 | – | 120000 nM | –
CCNC(=O)[C@@H](NC(=O)CCc1ccccc1)[C@@H]1N[C@@H](C(=O)NCCNC(=O)[C@@H]2N[C@@H]([C@H](NC(=O)CCc3ccccc3)C(=O)NCC)SC2(C)C)C(C)(C)S1 | 3900 nM | 2.4 nM | 60 nM
CC1(C)S[C@H]([C@H](NC(=O)Cc2ccccc2)C(=O)NCc2ccccc2)N[C@H]1C(=O)NCCNC(=O)[C@@H]1N[C@@H]([C@H](NC(=O)Cc2ccccc2)C(=O)NCc2ccccc2)SC1(C)C | 290 nM | – | 60 nM
CC1(C)S[C@H]([C@H](NC(=O)c2ccccc2-c2ccccc2)C(=O)NCC(=O)O)N[C@H]1C(=O)NCCNC(=O)[C@@H]1N[C@@H]([C@H](NC(=O)c2ccccc2-c2ccccc2)C(=O)NCC(=O)O)SC1(C)C | > 100000 nM | 39 nM | –
CC1(C)S[C@H]([C@H](NC(=O)Cc2ccccc2)C(=O)NCCO)N[C@H]1C(=O)NCCNC(=O)[C@@H]1N[C@@H]([C@H](NC(=O)Cc2ccccc2)C(=O)NCCO)SC1(C)C | > 100000 nM | 40 nM | –
CCNC(=O)[C@@H](NC(=O)Cc1ccccc1)[C@@H]1N[C@@H](C(=O)NCCNC(=O)[C@@H]2NCSC2(C)C)C(C)(C)S1 | – | 8800 nM | –
CN(C)C(=O)[C@@H](NC(=O)Cc1ccccc1)[C@@H]1N[C@@H](C(=O)NCCNC(=O)[C@@H]2N[C@@H]([C@H](NC(=O)Cc3ccccc3)C(=O)N(C)C)SC2(C)C)C(C)(C)S1 | 4400 nM | 5.2 nM | 1700 nM
CCNC(=O)[C@@H](NC(=O)c1ccccc1Oc1ccccc1)[C@@H]1N[C@@H](C(=O)NCCNC(=O)[C@@H]2N[C@@H]([C@H](NC(=O)c3ccccc3Oc3ccccc3)C(=O)NCC)SC2(C)C)C(C)(C)S1 | > 100000 nM | 160 nM | –
CC1(C)S[C@H]([C@H](NC(=O)Cc2ccccc2)C(=O)NCC(=O)O)N[C@H]1C(=O)NCCNC(=O)[C@@H]1N[C@@H]([C@H](NC(=O)Cc2ccccc2)C(=O)NCC(=O)O)SC1(C)C | > 100000 nM | 39 nM | –
CC1(C)S[C@H]([C@@H](COC(=O)c2ccccc2)NC(=O)Cc2ccccc2)N[C@H]1C(=O)NCCNC(=O)[C@@H]1N[C@@H]([C@@H](COC(=O)c2ccccc2)NC(=O)Cc2ccccc2)SC1(C)C | – | 70 nM | –
CN(Cc1ccccc1)C(=O)[C@@H](NC(=O)Cc1ccccc1)[C@@H]1N[C@@H](C(=O)NCCNC(=O)[C@@H]2N[C@@H]([C@H](NC(=O)Cc3ccccc3)C(=O)N(C)Cc3ccccc3)SC2(C)C)C(C)(C)S1 | – | 820 nM | –
CN(C)c1ccc(CNC(=O)[C@@H](NC(=O)Cc2ccccc2)[C@@H]2N[C@@H](C(=O)NCCNC(=O)[C@@H]3N[C@@H]([C@H](NC(=O)Cc4ccccc4)C(=O)NCc4ccc(N(C)C)cc4)SC3(C)C)C(C)(C)S2)cc1 | < 10 nM | 47 nM | 20 nM
COC(=O)[C@@H](NC(=O)Cc1ccccc1)[C@@H]1N[C@@H](C(=O)NCCNC(=O)[C@@H]2N[C@@H]([C@H](NC(=O)Cc3ccccc3)C(=O)OC)SC2(C)C)C(C)(C)S1 | > 100000 nM | – | –
CCNC(=O)[C@@H](NC(=O)Cc1ccccc1)[C@@H]1N[C@@H](C(=O)NCCNC(=O)[C@@H]2N[C@@H]([C@H](NC(=O)Cc3ccccc3)C(=O)NCC)SC2(C)C)C(C)(C)S1 | – | 1300 nM | –
CN(C)c1ccc(CNC(=O)[C@@H](NC(=O)c2ccccc2-c2ccccc2)[C@@H]2N[C@@H](C(=O)NCCNC(=O)[C@@H]3N[C@@H]([C@H](NC(=O)c4ccccc4-c4ccccc4)C(=O)NCc4ccc(N(C)C)cc4)SC3(C)C)C(C)(C)S2)cc1 | < 10 nM | 0.23 nM | 30 nM
CCNC(=O)[C@@H](NC(=O)c1c(-c2ccccc2)noc1C)[C@@H]1N[C@@H](C(=O)NCCNC(=O)[C@@H]2N[C@@H]([C@H](NC(=O)c3c(-c4ccccc4)noc3C)C(=O)NCC)SC2(C)C)C(C)(C)S1 | 2500 nM | 5.4 nM | –
CC1(C)S[C@H]([C@H](NC(=O)Cc2ccccn2)C(=O)NCc2ccc(Cl)cc2)N[C@H]1C(=O)NCCNC(=O)[C@@H]1N[C@@H]([C@H](NC(=O)Cc2ccccn2)C(=O)NCc2ccc(Cl)cc2)SC1(C)C | 1900 nM | 7.5 nM | –
CCNC(=O)[C@@H](NC(=O)c1ccccc1Cc1ccccc1)[C@@H]1N[C@@H](C(=O)NCCNC(=O)[C@@H]2N[C@@H]([C@H](NC(=O)c3ccccc3Cc3ccccc3)C(=O)NCC)SC2(C)C)C(C)(C)S1 | > 100000 nM | 72 nM | –

SMILES | EC50 [1] | IC50 [2] | EC50 [3]
Cc1cn([C@H]2C[C@H](N=[N+]=[N-])[C@@H](CO)O2)c(=O)[nH]c1=O [ZIDOVUDINE] | 20 nM | – | 30 nM
CCNC(=O)[C@@H](NC(=O)c1ccccc1)[C@@H]1N[C@@H](C(=O)NCCNC(=O)[C@@H]2N[C@@H]([C@H](NC(=O)c3ccccc3)C(=O)NCC)SC2(C)C)C(C)(C)S1 | – | 390 nM | –
CC1(C)S[C@H]([C@H](NC(=O)Cc2ccccc2)C(=O)N(CCO)CCO)N[C@H]1C(=O)NCCNC(=O)[C@@H]1N[C@@H]([C@H](NC(=O)Cc2ccccc2)C(=O)N(CCO)CCO)SC1(C)C | – | 840 nM | –
CC(C)(C)OC(=O)CNC(=O)[C@@H](NC(=O)Cc1ccccc1)[C@@H]1N[C@@H](C(=O)NCCNC(=O)[C@@H]2N[C@@H]([C@H](NC(=O)Cc3ccccc3)C(=O)NCC(=O)OC(C)(C)C)SC2(C)C)C(C)(C)S1 | 2700 nM | 21 nM | –
CC1(C)S[C@H](CNC(=O)Cc2ccccc2)N[C@H]1C(=O)NCCNC(=O)[C@@H]1N[C@@H](CNC(=O)Cc2ccccc2)SC1(C)C | – | 7800 nM | –
CC1(C)S[C@H]([C@H](NC(=O)Cc2ccccn2)C(=O)NCc2ccccc2)N[C@H]1C(=O)NCCNC(=O)[C@@H]1N[C@@H]([C@H](NC(=O)Cc2ccccn2)C(=O)NCc2ccccc2)SC1(C)C | > 10000 nM | 0.55 nM | –
CCNC(=O)[C@@H](NC(=O)CC(C)C)[C@@H]1N[C@@H](C(=O)NCCNC(=O)[C@@H]2N[C@@H]([C@H](NC(=O)CC(C)C)C(=O)NCC)SC2(C)C)C(C)(C)S1 | > 100000 nM | 8.7 nM | –
CC1(C)S[C@H]([C@H](NC(=O)Cc2ccccc2)C(=O)NCc2ccccn2)N[C@H]1C(=O)NCCNC(=O)[C@@H]1N[C@@H]([C@H](NC(=O)Cc2ccccc2)C(=O)NCc2ccccn2)SC1(C)C | 80000 nM | 11 nM | –
CCNC(=O)[C@@H](NC(=O)c1ccccc1Nc1ccccc1)[C@@H]1N[C@@H](C(=O)NCCNC(=O)[C@@H]2N[C@@H]([C@H](NC(=O)c3ccccc3Nc3ccccc3)C(=O)NCC)SC2(C)C)C(C)(C)S1 | – | 4800 nM | –
CCNC(=O)[C@@H](NC(=O)Cc1ccccc1)[C@@H]1N[C@@H](C(=O)NCCNC(=O)[C@@H]2N[C@@H](CNC(=O)Cc3ccccc3)SC2(C)C)C(C)(C)S1 | > 100000 nM | 35 nM | –
CCNC(=O)[C@@H](NC(=O)/C=C\c1ccccc1)[C@@H]1N[C@@H](C(=O)NCCNC(=O)[C@@H]2N[C@@H]([C@H](NC(=O)/C=C\c3ccccc3)C(=O)NCC)SC2(C)C)C(C)(C)S1 | 3200 nM | 2.9 nM | –
CCNC(=O)[C@@H](NC(=O)Cc1ccccn1)[C@@H]1N[C@@H](C(=O)NCCNC(=O)[C@@H]2N[C@@H]([C@H](NC(=O)Cc3ccccn3)C(=O)NCC)SC2(C)C)C(C)(C)S1 | > 100000 nM | 19 nM | –
CC1(C)S[C@H]([C@H](NC(=O)Cc2ccccc2)C(=O)OCc2ccccc2)N[C@H]1C(=O)NCCNC(=O)[C@@H]1N[C@@H]([C@H](NC(=O)Cc2ccccc2)C(=O)OCc2ccccc2)SC1(C)C | > 100000 nM | 75 nM | –
CC1(C)S[C@H]([C@H](NC(=O)Cc2ccccc2)C(N)=O)N[C@H]1C(=O)NCCNC(=O)[C@@H]1N[C@@H]([C@H](NC(=O)Cc2ccccc2)C(N)=O)SC1(C)C | > 100000 nM | – | –
CC1(C)S[C@H]([C@@H](CO)NC(=O)Cc2ccccc2)N[C@H]1C(=O)NCCNC(=O)[C@@H]1N[C@@H]([C@@H](CO)NC(=O)Cc2ccccc2)SC1(C)C | > 100000 nM | 140 nM | –
CCNC(=O)[C@@H](NC(=O)Cc1ccc2ccccc2c1)[C@@H]1N[C@@H](C(=O)NCCNC(=O)[C@@H]2N[C@@H]([C@H](NC(=O)Cc3ccc4ccccc4c3)C(=O)NCC)SC2(C)C)C(C)(C)S1 | – | 820 nM | –
CCNC(=O)[C@@H](NC(=O)Cc1ccc(O)cc1)[C@@H]1N[C@@H](C(=O)NCCNC(=O)[C@@H]2N[C@@H]([C@H](NC(=O)Cc3ccc(O)cc3)C(=O)NCC)SC2(C)C)C(C)(C)S1 | – | > 12000 nM | –
CC(C)(C)NC(=O)[C@@H]1C[C@@H]2CCCC[C@@H]2CN1C[C@@H](O)[C@H](Cc1ccccc1)NC(=O)[C@H](CC(N)=O)NC(=O)c1ccc2ccccc2n1 | 4 nM | – | 0.6 nM
